ChEMBL document CHEMBL2380296, “Structure-based design and optimization of 2-aminothiazole-4-carboxamide as a new class of CHK1 inhibitors” (Bioorg Med Chem Lett, 2013)

Key:
[1] = target: Testis-specific serine/threonine-protein kinase 2 (Homo sapiens, UniProt Q96PF2); assay: Inhibition of human TSSK2
[2] = Cmax in rat at 10 mg/kg, po; type: ADME, organism-based; set-up: dose 10 mg/kg, route oral; conditions: in vivo
[3] = target: Interleukin-1 receptor-associated kinase 4 (Homo sapiens, UniProt Q9NWZ3); assay: Inhibition of human IRAK4
[4] = target: T1, Cytochrome P450 3A4 (Homo sapiens, UniProt P08684); assay: Time-dependent inhibition of CYP3A4 in human liver microsomes using 6beta-hydroxylase as substrate incubated for 30 mins prior to substrate addition measured after 30 mins by LC-MS/MS analysis; type: ADME, Microsome
T1 sequence (P08684 whole entry): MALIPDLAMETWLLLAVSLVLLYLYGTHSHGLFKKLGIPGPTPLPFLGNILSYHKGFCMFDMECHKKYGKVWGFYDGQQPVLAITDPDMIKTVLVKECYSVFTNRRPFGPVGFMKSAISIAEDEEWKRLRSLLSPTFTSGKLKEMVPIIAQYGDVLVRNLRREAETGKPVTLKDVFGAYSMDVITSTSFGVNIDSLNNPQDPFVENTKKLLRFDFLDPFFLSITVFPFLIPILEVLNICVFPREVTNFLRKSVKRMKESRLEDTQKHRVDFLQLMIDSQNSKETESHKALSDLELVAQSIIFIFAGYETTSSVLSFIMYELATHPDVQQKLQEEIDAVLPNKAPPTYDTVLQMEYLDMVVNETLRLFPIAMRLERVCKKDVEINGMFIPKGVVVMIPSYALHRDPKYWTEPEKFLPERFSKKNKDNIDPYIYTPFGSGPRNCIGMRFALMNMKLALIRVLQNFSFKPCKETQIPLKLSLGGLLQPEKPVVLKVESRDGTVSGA

[5] = target: D(2) dopamine receptor (Homo sapiens) (UniProt P14416); assay: Inhibition of dopamine D2 receptor (unknown origin) at 2 ug/mL relative to control
[6] = target: T2, hERG (KCNH2) (Homo sapiens, UniProt Q12809); assay: Inhibition of human ERG transfected in CHO cells at 5 ug/mL by rubidium efflux assay relative to control; type: cell-based; conditions: CHO cells transfected with human ERG
T2 sequence (Q12809 whole entry): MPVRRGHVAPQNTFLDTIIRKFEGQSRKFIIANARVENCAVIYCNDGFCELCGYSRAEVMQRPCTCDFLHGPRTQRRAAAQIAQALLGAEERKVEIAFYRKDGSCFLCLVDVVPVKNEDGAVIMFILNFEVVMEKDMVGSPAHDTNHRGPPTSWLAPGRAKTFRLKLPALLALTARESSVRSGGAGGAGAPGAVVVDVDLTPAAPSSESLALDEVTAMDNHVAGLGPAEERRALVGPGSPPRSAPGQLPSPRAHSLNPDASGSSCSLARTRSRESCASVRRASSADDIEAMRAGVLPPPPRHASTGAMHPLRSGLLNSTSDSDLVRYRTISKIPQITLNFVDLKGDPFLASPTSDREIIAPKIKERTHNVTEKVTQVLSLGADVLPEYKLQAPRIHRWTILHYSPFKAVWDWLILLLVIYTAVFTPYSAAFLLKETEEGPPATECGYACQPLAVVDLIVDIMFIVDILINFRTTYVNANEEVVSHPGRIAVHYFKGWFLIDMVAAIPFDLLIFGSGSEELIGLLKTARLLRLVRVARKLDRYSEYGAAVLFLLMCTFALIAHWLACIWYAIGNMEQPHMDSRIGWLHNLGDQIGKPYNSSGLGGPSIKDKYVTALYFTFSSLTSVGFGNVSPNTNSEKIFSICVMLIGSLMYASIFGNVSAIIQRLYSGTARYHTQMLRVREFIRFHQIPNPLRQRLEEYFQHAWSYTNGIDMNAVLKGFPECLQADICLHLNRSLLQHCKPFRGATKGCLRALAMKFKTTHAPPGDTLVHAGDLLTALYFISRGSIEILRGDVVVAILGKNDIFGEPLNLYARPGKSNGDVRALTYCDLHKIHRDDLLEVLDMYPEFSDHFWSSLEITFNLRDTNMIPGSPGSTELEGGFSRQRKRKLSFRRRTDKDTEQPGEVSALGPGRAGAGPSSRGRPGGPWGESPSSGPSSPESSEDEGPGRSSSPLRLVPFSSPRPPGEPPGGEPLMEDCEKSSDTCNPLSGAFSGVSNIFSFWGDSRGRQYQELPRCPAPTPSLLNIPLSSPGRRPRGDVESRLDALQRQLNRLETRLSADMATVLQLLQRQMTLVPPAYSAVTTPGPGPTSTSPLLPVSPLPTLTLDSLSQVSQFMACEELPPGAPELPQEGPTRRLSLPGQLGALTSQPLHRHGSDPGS

[7] = target: Muscarinic acetylcholine receptor M2 (Homo sapiens) (UniProt P08172); assay: Inhibition of muscarinic M2 receptor (unknown origin) at 2 ug/mL relative to control
[8] = target: Serine/threonine-protein kinase PLK3 (Homo sapiens, UniProt Q9H4B4); assay: Inhibition of human PLK3
[9] = Plasma concentration in rat at 10 mg/kg, po measured at 2 hrs; type: ADME, organism-based; set-up: dose 10 mg/kg, route oral
[10] = target: D(1A) dopamine receptor (Homo sapiens) (UniProt P21728); assay: Inhibition of dopamine D1 receptor (unknown origin) at 2 ug/mL relative to control
D(1A) dopamine receptor (Homo sapiens), sequence (P21728 whole entry): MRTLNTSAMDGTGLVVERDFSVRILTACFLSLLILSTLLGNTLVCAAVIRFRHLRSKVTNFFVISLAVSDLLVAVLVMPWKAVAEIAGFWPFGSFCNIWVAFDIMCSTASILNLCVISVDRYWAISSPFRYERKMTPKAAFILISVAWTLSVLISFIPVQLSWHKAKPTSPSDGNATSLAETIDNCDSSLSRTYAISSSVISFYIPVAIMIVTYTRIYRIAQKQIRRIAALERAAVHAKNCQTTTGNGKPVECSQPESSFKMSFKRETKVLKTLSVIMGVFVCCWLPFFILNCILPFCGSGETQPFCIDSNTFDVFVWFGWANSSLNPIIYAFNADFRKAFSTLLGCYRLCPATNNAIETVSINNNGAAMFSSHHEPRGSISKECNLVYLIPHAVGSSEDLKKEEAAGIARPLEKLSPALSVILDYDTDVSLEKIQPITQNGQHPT

[11] = target: Neuropeptide Y receptor type 5 (Homo sapiens) (UniProt Q15761); assay: Inhibition of NPYY5 receptor (unknown origin) at 2 ug/mL relative to control
[12] = Plasma concentration in rat at 10 mg/kg, po measured at 1 hr; type: ADME, organism-based; set-up: dose 10 mg/kg, route oral
[13] = target: Muscarinic acetylcholine receptor M3 (Homo sapiens) (UniProt P20309); assay: Inhibition of muscarinic M3 receptor (unknown origin) at 2 ug/mL relative to control
[14] = target: Alpha-2A adrenergic receptor (Homo sapiens) (UniProt P08913); assay: Inhibition of adrenergic alpha-2A receptor (unknown origin) at 1 ug/mL relative to control
[15] = target: Vasopressin V1a receptor (Homo sapiens) (UniProt P37288); assay: Inhibition of vasopressin V1a receptor (unknown origin) at 2 ug/mL relative to control
[16] = target: Muscarinic acetylcholine receptor M5 (Homo sapiens) (UniProt P08912); assay: Inhibition of muscarinic M5 receptor (unknown origin) at 2 ug/mL relative to control
[17] = target: C-X-C chemokine receptor type 3 (Homo sapiens) (UniProt P49682); assay: Inhibition of CXCR3 (unknown origin) at 2 ug/mL relative to control
C-X-C chemokine receptor type 3 (Homo sapiens), sequence (P49682 whole entry): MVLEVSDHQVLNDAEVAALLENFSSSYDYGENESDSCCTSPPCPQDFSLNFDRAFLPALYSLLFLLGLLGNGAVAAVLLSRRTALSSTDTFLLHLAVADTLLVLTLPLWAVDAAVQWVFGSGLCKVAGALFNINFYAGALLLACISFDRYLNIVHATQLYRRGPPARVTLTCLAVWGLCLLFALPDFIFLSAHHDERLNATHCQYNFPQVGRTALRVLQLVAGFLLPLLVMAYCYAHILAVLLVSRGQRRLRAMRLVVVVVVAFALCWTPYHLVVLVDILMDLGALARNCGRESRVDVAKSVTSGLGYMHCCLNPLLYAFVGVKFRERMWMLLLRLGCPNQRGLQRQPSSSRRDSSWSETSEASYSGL

[18] = target: 5-hydroxytryptamine receptor 1A (Homo sapiens) (UniProt P08908); assay: Inhibition of 5HT-1A receptor (unknown origin) at 2 ug/mL relative to control
5-hydroxytryptamine receptor 1A (Homo sapiens), sequence (P08908 whole entry): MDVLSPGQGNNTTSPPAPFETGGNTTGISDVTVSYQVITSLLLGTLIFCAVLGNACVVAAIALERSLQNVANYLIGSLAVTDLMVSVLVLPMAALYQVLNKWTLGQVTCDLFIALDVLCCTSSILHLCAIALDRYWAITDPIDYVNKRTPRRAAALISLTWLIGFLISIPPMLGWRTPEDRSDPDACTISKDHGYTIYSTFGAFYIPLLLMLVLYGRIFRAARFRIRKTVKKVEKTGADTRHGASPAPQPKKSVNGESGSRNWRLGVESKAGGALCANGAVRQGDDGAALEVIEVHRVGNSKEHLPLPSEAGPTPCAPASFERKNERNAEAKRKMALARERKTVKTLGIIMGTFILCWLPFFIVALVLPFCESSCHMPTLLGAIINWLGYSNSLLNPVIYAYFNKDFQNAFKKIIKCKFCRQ

[19] = target: Protein kinase C alpha type (Homo sapiens, UniProt P17252); assay: Inhibition of human PKCA
[20] = target: Alpha-1B adrenergic receptor (Homo sapiens) (UniProt P35368); assay: Inhibition of adrenergic alpha-1B receptor (unknown origin) at 1 ug/mL relative to control
[21] = target: T3, Cytochrome P450 2D6 (Homo sapiens, UniProt P10635); assay: Time-dependent inhibition of CYP2D6 in human liver microsomes using dextromethorphan as substrate incubated for 30 mins prior to substrate addition measured after 30 mins by LC-MS/MS analysis; type: ADME, Microsome
T3 sequence (P10635 whole entry): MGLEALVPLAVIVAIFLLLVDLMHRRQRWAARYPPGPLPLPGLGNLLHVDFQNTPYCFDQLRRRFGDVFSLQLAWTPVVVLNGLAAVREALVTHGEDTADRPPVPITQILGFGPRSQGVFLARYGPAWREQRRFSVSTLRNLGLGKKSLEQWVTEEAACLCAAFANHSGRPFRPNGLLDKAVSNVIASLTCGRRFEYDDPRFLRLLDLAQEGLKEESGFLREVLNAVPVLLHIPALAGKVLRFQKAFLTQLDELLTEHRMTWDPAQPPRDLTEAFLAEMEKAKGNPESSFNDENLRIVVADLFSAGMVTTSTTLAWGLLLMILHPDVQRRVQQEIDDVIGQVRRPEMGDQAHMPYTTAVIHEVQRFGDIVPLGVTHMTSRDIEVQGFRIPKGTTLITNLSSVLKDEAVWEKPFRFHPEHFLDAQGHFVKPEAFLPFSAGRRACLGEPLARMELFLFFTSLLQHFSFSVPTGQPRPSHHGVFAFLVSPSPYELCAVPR

[22] = Plasma concentration in rat at 10 mg/kg, po measured at 6 hrs; type: ADME, organism-based; set-up: dose 10 mg/kg, route oral
[23] = AUC in rat at 10 mg/kg, po; type: ADME, organism-based; set-up: dose 10 mg/kg, route oral; conditions: plasma
[24] = target: T2, hERG (KCNH2); assay: Inhibition of human ERG expressed in mouse L929 cells at 10 uM by IonWorks assay relative to control; type: cell-based; conditions: mouse L929 cells expressing human ERG
[25] = target: Rho-associated protein kinase 2 (Homo sapiens, UniProt O75116); assay: Inhibition of human ROCK2
[26] = target: Casein kinase I isoform delta (Homo sapiens, UniProt P48730); assay: Inhibition of human CSNK1D
[27] = Tmax in rat at 10 mg/kg, po; type: ADME, organism-based; set-up: dose 10 mg/kg, route oral; conditions: in vivo
[28] = target: Oxytocin receptor (Homo sapiens) (UniProt P30559); assay: Inhibition of oxytocin receptor (unknown origin) at 2 ug/mL relative to control
Oxytocin receptor (Homo sapiens), sequence (P30559 whole entry): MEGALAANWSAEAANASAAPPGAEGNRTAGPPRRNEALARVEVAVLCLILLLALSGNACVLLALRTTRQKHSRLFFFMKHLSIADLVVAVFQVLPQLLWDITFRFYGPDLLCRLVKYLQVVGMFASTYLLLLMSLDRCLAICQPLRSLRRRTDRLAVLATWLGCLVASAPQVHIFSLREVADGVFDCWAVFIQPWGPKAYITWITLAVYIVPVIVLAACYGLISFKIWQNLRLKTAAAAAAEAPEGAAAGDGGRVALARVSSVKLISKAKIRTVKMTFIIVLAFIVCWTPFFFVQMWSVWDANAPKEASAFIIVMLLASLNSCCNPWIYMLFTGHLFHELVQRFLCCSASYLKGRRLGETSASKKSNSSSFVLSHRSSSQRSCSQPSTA

[29] = target: Mitogen-activated protein kinase 1 (Homo sapiens, UniProt P28482); assay: Inhibition of human ERK2
[30] = target: T2, hERG (KCNH2); assay: Inhibition of human ERG transfected in CHO cells at 1.5 ug/mL by rubidium efflux assay relative to control; type: cell-based; conditions: CHO cells transfected with human ERG
[31] = target: Histamine H1 receptor (Homo sapiens) (UniProt P35367); assay: Inhibition of histamine H1 receptor (unknown origin) at 1 ug/mL relative to control
[32] = target: Tyrosine-protein kinase Lck (Homo sapiens, UniProt P06239); assay: Inhibition of human LCK
[33] = target: Cyclin-dependent kinase 2 (Homo sapiens, UniProt P24941); assay: Inhibition of human CDK2
Method in brief: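 Biochemical kinase inhibition assay. Reported values are averages of duplicate or triplicate determinations, with a standard deviation of 10%.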

[34] = target: Vasopressin V2 receptor (Homo sapiens) (UniProt P30518); assay: Inhibition of vasopressin V2 receptor (unknown origin) at 2 ug/mL relative to control
[35] = Plasma concentration in rat at 10 mg/kg, po measured at 4 hrs; type: ADME, organism-based; set-up: dose 10 mg/kg, route oral
[36] = target: Serine/threonine-protein kinase 3 (Homo sapiens, UniProt Q13188); assay: Inhibition of human MST2
[37] = target: Alpha-1A adrenergic receptor (Homo sapiens) (UniProt P35348); assay: Inhibition of adrenergic alpha-1A receptor (unknown origin) at 1 ug/mL relative to control
Alpha-1A adrenergic receptor (Homo sapiens), sequence (P35348 whole entry): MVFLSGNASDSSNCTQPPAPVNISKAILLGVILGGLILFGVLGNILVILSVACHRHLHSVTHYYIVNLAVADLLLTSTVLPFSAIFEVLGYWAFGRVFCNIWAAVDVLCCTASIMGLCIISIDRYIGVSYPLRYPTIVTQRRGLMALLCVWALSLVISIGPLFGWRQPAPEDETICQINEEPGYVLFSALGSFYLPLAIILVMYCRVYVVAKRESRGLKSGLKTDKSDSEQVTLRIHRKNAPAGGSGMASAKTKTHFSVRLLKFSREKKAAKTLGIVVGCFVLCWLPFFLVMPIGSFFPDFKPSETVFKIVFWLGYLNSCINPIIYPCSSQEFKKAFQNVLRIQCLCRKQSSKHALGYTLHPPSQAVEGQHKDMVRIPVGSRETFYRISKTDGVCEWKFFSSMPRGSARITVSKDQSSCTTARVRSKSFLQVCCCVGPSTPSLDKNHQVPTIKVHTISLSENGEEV

[38] = target: T4, Cytochrome P450 2C9 (Homo sapiens, UniProt P11712); assay: Inhibition of CYP2C9 in human liver microsomes using tolbutamide as substrate by LC-MS/MS analysis; type: ADME, Microsome
T4 sequence (P11712 whole entry): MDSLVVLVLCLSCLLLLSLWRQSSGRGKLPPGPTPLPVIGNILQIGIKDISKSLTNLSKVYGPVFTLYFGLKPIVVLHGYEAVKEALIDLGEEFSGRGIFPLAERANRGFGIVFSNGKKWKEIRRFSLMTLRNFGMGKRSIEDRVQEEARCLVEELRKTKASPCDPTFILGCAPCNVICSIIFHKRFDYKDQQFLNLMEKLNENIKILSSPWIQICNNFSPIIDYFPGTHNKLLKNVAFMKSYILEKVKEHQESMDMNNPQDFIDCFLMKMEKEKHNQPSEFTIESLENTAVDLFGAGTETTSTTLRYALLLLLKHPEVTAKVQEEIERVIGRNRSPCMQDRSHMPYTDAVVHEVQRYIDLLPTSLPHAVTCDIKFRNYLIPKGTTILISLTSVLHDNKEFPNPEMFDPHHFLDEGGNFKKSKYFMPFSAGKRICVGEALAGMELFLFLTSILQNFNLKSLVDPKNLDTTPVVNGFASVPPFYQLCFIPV

[39] = target: Inhibitor of nuclear factor kappa-B kinase subunit beta (Homo sapiens, UniProt O14920); assay: Inhibition of human IKKB
[40] = target: Vasopressin V1b receptor (Homo sapiens) (UniProt P47901); assay: Inhibition of vasopressin V1b receptor (unknown origin) at 2 ug/mL relative to control
[41] = target: T2, hERG (KCNH2); assay: Inhibition of human ERG expressed in mouse L929 cells at 1 uM by IonWorks assay relative to control; type: cell-based; conditions: mouse L929 cells expressing human ERG
[42] = target: T4, Cytochrome P450 2C9; assay: Time-dependent inhibition of CYP2C9 in human liver microsomes using tolbutamide as substrate incubated for 30 mins prior to substrate addition measured after 30 mins by LC-MS/MS analysis; type: ADME, Microsome
[43] = target: T1, Cytochrome P450 3A4; assay: Inhibition of CYP3A4 in human liver microsomes using […] as substrate by LC-MS/MS analysis; type: ADME, Microsome
[44] = target: T3, Cytochrome P450 2D6; assay: Inhibition of CYP2D6 in human liver microsomes using dextromethorphan as substrate by LC-MS/MS analysis; type: ADME, Microsome

For `COc1ccc2c(c1)C(=O)N(c1nc(C(=O)Nc3cnccc3N3CCNCC3)cs1)C2`, the IC50 [1] was 8.9 µM, the Cmax [2] was 600 nM and the IC50 [3] was 1.1 µM. For the same compound, the IC50 [4] was > 30 µM, the inhibition [5] was 16.9% and the inhibition at 5 ug/mL [6] was 65%. For the same compound, the inhibition [7] was 3.5%, the IC50 [8] was > 30 µM and the concentration at 2 h [9] was 150 ng/mL. It also gave an inhibition [10] of 2.8%, an inhibition [11] of 13.2% and a concentration at 1 h [12] of 57 ng/mL. The inhibition [13] was 10.1%, the inhibition [14] was 16.1% and the inhibition [15] was 10.9%. It also gave an inhibition [16] of 14.4%, an inhibition [17] of 8% and an inhibition [18] of 12.8%. For the same compound, the IC50 [19] was > 30 µM, the inhibition [20] was 21.8% and the IC50 [21] was > 30 µM. For the same compound, the concentration at 6 h [22] was 252 ng/mL, the AUC [23] was 7.2 µM·h and the inhibition at 10 µM [24] was 42%. For the same compound, the IC50 [25] was 6.8 µM, the IC50 [26] was > 30 µM and the Tmax [27] was 6 h. It also gave an inhibition [28] of 25.7%, an IC50 [29] of 20 µM and an inhibition at 1.5 ug/mL [30] of 24%. The inhibition [31] was 21%, the IC50 [32] was > 30 µM and the IC50 [33] was > 30 µM. For the same compound, the inhibition [34] was 20.4%, the concentration at 4 h [35] was 183 ng/mL and the IC50 [36] was 2.1 µM. The inhibition [37] was 23.7%, the IC50 [38] was > 30 µM and the IC50 [39] was > 30 µM. The inhibition [40] was 6.1%, the inhibition at 1 µM [41] was 4% and the IC50 [42] was > 30 µM. For the same compound, the IC50 [43] was > 30 µM and the IC50 [44] was > 30 µM.
